The subject of one data set is MIA PaCa-2 cell line. Description: MTT cytotoxicity and combination index. The format is cell-based, human. To be noted: MIA PaCa-2, MTT, 72 hours. The method, boiled down: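 MIA PaCa-2 (ATCC) seeded at 3×10^3 cells/well and grown 24 h at 37°C, 5% CO2. Exposed 72 h to test compound (DMSO solution, solvent-based, or albumin nanoparticle form) at 0.01, 0.1, 1, 5, 10, 50, 100 and 1000 ng/mL. MTT (0.5 mg/mL) added for 2 h, formazan dissolved in DMSO, A550 read. Survival expressed as % of control wells.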

The conditions of data set [1]: plasma, after administration; cited from earlier work.

The values below come from PMC8502542 (International Journal of Nanomedicine, 2021).

Turning to `CC(=O)O[C@H]1C(=O)[C@@]2(C)[C@H]([C@H](OC(=O)c3ccccc3)[C@]3(O)C[C@H](OC(=O)[C@H](O)[C@@H](NC(=O)c4ccccc4)c4ccccc4)C(C)=C1C3(C)C)[C@]1(OC(C)=O)CO[C@@H]1C[C@@H]2O` [PTXfree, paclitaxel], the “IC50, weight ratio CFZ:PTX 0: 1” value with MIA PaCa-2 cell line (PTX form alone) stood at 0.44 ng/mL.
Take `CC(C)C[C@H](NC(=O)[C@H](CCc1ccccc1)NC(=O)CN1CCOCC1)C(=O)N[C@@H](Cc1ccccc1)C(=O)N[C@@H](CC(C)C)C(=O)[C@@]1(C)CO1` [CFZfree, carfilzomib]: in the data set with MIA PaCa-2 cell line (CFZ form alone), the “IC50, weight ratio CFZ:PTX 1: 0” value is on record as 8.90 ng/mL. In addition, in data set [1], the “initial half-life (T1/2,initial)” value is less than 20 min.
